{
  "source": "ChEMBL document CHEMBL4613248",
  "about": "“Twelfth-Position Deuteration of Nevirapine Reduces 12-Hydroxy-Nevirapine Formation and Nevirapine-Induced Hepatocyte Death” (J Med Chem, 2020)",
  "key": {"Hepatocyte [1]": {"tested_on": "Hepatocyte", "assay": "Induction of change in PTP4A1 protein expression in human primary hepatocytes at 10 uM incubated for 48 hrs by relative-quantitation label-free proteomics analysis relative to NVP", "type": "cell-based", "outline": "(§1)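 Cryoplateable pooled human hepatocytes (10 mixed-sex donors per pool; three pools), adhered overnight, then given fresh medium containing compound (10 μM), NVP (10 μM) or vehicle (0.1% DMSO) for 48 h. Lysate reduced (DTT) and alkylated (iodoacetamide), acetone-precipitated and digested with trypsin. Label-free Top10 nanoLC-MS with precursor ion area quantitation; unpaired t test P values, Cohen's d effect size.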"}, "[2]": {"assay": "Drug metabolism in C57BL/6J mouse primary hepatocytes assessed as 12-O-GlucD2NVP metabolite formation at 10 uM incubated for 24 hrs by uHPLC-MS analysis", "type": "ADME, cell-based, Hepatocyte", "outline": "(§2)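 Fresh hepatocytes from male C57BL/6J mice (8–13 weeks), adhered overnight, then 10 μM substrate or vehicle (0.1% DMSO) for 24 h. Medium extracted with acetonitrile (50% final), dried, reconstituted in methanol; uHPLC-Orbitrap targeted SIM plus PRM (monooxygenated metabolites) or high-resolution ions (O-glucuronides, 459.1510/462.1700 ±5 ppm); four experimental replicates.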"}, "Hepatocyte [3]": {"tested_on": "Hepatocyte", "assay": "Induction of change in Rps27a protein expression in C57BL/6J mouse primary hepatocytes at 400 uM incubated for 8 hrs by relative-quantitation label-free proteomics analysis relative to NVP", "type": "cell-based", "outline": "as §1, with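 “Fresh primary” for “Cryoplateable pooled human”, “from male C57BL/6J mice aged 8–13 weeks,” for “(10 mixed-sex donors per pool; three pools),”, “(400” for “(10”, “(0.2%” for “(0.1%”, “8” for “48”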"}, "[4]": {"assay": "Drug metabolism in human primary hepatocytes assessed as O-GlucNVP metabolite formation at 10 uM incubated for 24 hrs by uHPLC-MS analysis", "type": "ADME, cell-based, Hepatocyte", "outline": "(§3)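 Cryoplateable pooled human hepatocytes (10 mixed-sex donors per pool, three lots), adhered overnight, then 10 μM substrate or vehicle (0.1% DMSO) for 24 or 48 h in InVitroGRO CP medium. Medium extracted with 50% acetonitrile, dried, reconstituted in methanol; uHPLC-Orbitrap MS/MS for monooxygenated metabolites, high-resolution MS for O-glucuronide.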"}, "[5]": {"assay": "Drug metabolism in C57BL/6J mouse primary hepatocytes assessed as Cytochrome P450-mediated formation of 8-OHD3NVP at 10 uM incubated for 24 hrs by uHPLC-MS analysis", "type": "ADME, cell-based", "outline": "as §2"}, "Hepatocyte [6]": {"tested_on": "Hepatocyte", "assay": "Induction of change in AKAP2 protein expression in human primary hepatocytes at 10 uM incubated for 48 hrs by relative-quantitation label-free proteomics analysis relative to NVP", "type": "cell-based", "outline": "as §1"}, "Cytochrome P450 2D6": {"target": "Cytochrome P450 2D6 (Homo sapiens, UniProt P10635)", "sequence (P10635 whole entry)": "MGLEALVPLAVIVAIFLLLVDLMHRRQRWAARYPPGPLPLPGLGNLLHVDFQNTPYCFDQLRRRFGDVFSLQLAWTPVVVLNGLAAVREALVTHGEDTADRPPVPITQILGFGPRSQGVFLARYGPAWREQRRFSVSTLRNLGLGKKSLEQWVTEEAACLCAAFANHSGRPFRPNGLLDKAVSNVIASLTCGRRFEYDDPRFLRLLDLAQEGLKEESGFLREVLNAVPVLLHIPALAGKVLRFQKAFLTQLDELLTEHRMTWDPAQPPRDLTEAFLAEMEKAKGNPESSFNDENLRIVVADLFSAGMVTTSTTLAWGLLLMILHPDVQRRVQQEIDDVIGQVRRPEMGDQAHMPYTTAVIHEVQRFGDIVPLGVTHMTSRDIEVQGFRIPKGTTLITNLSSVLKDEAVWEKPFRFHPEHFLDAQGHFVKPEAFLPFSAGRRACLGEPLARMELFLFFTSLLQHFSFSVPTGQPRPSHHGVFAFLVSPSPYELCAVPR", "assay": "Drug metabolism assessed as human CYP2D6-mediated formation of 12-OHNVP at 10 uM pre-incubated for 30 mins followed by addition of NADPH regenerating reagents by uHPLC-MS analysis", "type": "ADME", "conditions": "recombinant enzyme", "outline": "(§4)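 Insect-cell microsomes with single cDNA-expressed human P450 (100 nM) in 0.1 M potassium phosphate; 10 μM substrate prewarmed 5 min at 37 °C with NADPH-regenerating system, reaction started by adding microsomes; 30 min at 37 °C, 0.1% DMSO. Stopped, dried, reconstituted in methanol; triple-quadrupole SRM (12-OH 283.1→223.0, 2-OH 283.1→160.9, 3-OH 283.1→241.9), peak height; three replicates, mean ± SD.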"}, "Cytochrome P450 3A4": {"target": "Cytochrome P450 3A4 (Homo sapiens, UniProt P08684)", "sequence (P08684 whole entry)": "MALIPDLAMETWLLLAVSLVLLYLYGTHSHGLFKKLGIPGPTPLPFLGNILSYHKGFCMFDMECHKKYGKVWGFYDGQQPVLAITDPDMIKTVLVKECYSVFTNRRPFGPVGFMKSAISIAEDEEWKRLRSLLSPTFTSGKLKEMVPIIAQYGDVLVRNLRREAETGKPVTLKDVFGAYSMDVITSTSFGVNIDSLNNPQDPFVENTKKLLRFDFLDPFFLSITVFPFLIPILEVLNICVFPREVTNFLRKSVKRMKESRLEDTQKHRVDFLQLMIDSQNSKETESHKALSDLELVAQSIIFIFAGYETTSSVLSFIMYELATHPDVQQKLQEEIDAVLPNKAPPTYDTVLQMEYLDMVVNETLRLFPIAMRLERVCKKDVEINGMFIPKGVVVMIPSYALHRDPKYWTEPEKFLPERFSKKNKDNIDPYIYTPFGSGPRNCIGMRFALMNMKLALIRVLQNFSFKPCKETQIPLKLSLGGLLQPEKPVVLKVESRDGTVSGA", "assay": "Drug metabolism assessed as human CYP3A4-mediated formation of 2-OHNVP at 10 uM pre-incubated for 30 mins followed by addition of NADPH regenerating reagents by uHPLC-MS analysis", "type": "ADME", "conditions": "recombinant enzyme", "outline": "as §4"}, "Hepatocyte [7]": {"tested_on": "Hepatocyte", "assay": "Induction of change in KARS protein expression in human primary hepatocytes at 10 uM incubated for 48 hrs by relative-quantitation label-free proteomics analysis relative to NVP", "type": "cell-based", "outline": "as §1"}, "Hepatocyte [8]": {"tested_on": "Hepatocyte", "assay": "Induction of change in ALAD protein expression in human primary hepatocytes at 10 uM incubated for 48 hrs by relative-quantitation label-free proteomics analysis relative to NVP", "type": "cell-based", "outline": "as §1"}, "Cytochrome P450 1A2": {"target": "T1, Cytochrome P450 1A2 (Homo sapiens, UniProt P05177)", "T1 sequence (P05177 whole entry)": "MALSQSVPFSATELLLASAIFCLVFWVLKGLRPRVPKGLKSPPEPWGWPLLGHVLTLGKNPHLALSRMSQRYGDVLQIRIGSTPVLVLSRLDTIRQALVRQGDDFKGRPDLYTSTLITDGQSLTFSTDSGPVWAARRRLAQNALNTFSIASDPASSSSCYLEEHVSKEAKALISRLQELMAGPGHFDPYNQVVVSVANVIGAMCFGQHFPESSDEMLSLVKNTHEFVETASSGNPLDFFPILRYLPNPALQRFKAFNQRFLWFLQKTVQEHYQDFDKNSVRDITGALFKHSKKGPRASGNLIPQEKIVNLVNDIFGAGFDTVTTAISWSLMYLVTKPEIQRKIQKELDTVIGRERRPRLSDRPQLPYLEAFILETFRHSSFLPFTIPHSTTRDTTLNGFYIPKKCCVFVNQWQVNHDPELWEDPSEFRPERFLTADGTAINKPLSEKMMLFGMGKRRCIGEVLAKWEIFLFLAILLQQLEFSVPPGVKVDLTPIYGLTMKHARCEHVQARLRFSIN", "assay": "Drug metabolism assessed as human CYP1A2-mediated formation of 12-OHNVP at 10 uM pre-incubated for 30 mins followed by addition of NADPH regenerating reagents by uHPLC-MS analysis", "type": "ADME", "conditions": "recombinant enzyme", "outline": "as §4"}, "Cytochrome P450 [9]": {"tested_on": "Cytochrome P450", "assay": "Drug metabolism in human liver microsomes assessed as Cytochrome P450-mediated formation of 12-OHNVP at 10 uM […] in presence of CYP2C19 inhibitor (+)-N-3-benzyl-nirvanol and NADPH regenerating reagents by uHPLC-MS analysis", "type": "ADME"}, "Hepatocyte [10]": {"tested_on": "Hepatocyte", "assay": "Induction of change in FUBP3 protein expression in human primary hepatocytes at 10 uM incubated for 48 hrs by relative-quantitation label-free proteomics analysis relative to NVP", "type": "cell-based", "outline": "as §1"}, "Cytochrome P450 [11]": {"tested_on": "Cytochrome P450", "assay": "Drug metabolism in human primary hepatocytes assessed as Cytochrome P450-mediated formation of 3-OHNVP at 10 uM incubated for 24 to 48 hrs by uHPLC-MS analysis", "type": "ADME, cell-based", "outline": "as §3"}, "Hepatocyte [12]": {"tested_on": "Hepatocyte", "assay": "Induction of change in Endog protein expression in C57BL/6J mouse primary hepatocytes at 400 uM incubated for 8 hrs by relative-quantitation label-free proteomics analysis relative to NVP", "type": "cell-based", "outline": "as §1, with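 “Fresh primary” for “Cryoplateable pooled human”, “from male C57BL/6J mice aged 8–13 weeks,” for “(10 mixed-sex donors per pool; three pools),”, “(400” for “(10”, “(0.2%” for “(0.1%”, “8” for “48”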"}, "Hepatocyte [13]": {"tested_on": "Hepatocyte", "assay": "Induction of change in MSRA protein expression in human primary hepatocytes at 10 uM incubated for 48 hrs by relative-quantitation label-free proteomics analysis relative to NVP", "type": "cell-based", "outline": "as §1"}, "Hepatocyte [14]": {"tested_on": "Hepatocyte", "assay": "Induction of change in ACSF3 protein expression in human primary hepatocytes at 10 uM incubated for 48 hrs by relative-quantitation label-free proteomics analysis relative to NVP", "type": "cell-based", "outline": "as §1"}, "Hepatocyte [15]": {"tested_on": "Hepatocyte", "assay": "Induction of change in Fam120A protein expression in C57BL/6J mouse primary hepatocytes at 400 uM incubated for 8 hrs by relative-quantitation label-free proteomics analysis relative to NVP", "type": "cell-based", "outline": "as §1, with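 “Fresh primary” for “Cryoplateable pooled human”, “from male C57BL/6J mice aged 8–13 weeks,” for “(10 mixed-sex donors per pool; three pools),”, “(400” for “(10”, “(0.2%” for “(0.1%”, “8” for “48”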"}, "Hepatocyte [16]": {"tested_on": "Hepatocyte", "assay": "Induction of change in PLEKHA6 protein expression in human primary hepatocytes at 10 uM incubated for 48 hrs by relative-quantitation label-free proteomics analysis relative to NVP", "type": "cell-based", "outline": "as §1"}},
  "data": [
    {"smiles": "[2H]C([2H])([2H])c1ccnc2c1NC(=O)c1cccnc1N2C1CC1", "values": [
      {"measurement": "fold change (FC)", "setting": "Hepatocyte [1]", "result": -2.42},
      {"measurement": "Drug metabolism", "setting": "[2]", "result": "Metabolite_Notdetected"},
      {"measurement": "fold change (FC)", "setting": "Hepatocyte [3]", "result": 3.03},
      {"measurement": "Drug metabolism", "setting": "[4]", "result": "Metabolite_Detected"},
      {"measurement": "Drug metabolism", "setting": "[5]", "result": "Metabolite_Notdetected"},
      {"measurement": "fold change (FC)", "setting": "Hepatocyte [6]", "result": -2.67},
      {"measurement": "Drug metabolism", "setting": "Cytochrome P450 2D6", "result": "Metabolite_Detected"},
      {"measurement": "Drug metabolism", "setting": "Cytochrome P450 3A4", "result": "Metabolite_Detected"},
      {"measurement": "fold change (FC)", "setting": "Hepatocyte [7]", "result": -1.42},
      {"measurement": "fold change (FC)", "setting": "Hepatocyte [8]", "result": -1.86},
      {"measurement": "Drug metabolism", "setting": "Cytochrome P450 1A2", "result": "Metabolite_Detected"},
      {"measurement": "Drug metabolism", "setting": "Cytochrome P450 [9]", "result": "Metabolite_Detected"},
      {"measurement": "fold change (FC)", "setting": "Hepatocyte [10]", "result": -1.47},
      {"measurement": "Drug metabolism", "setting": "Cytochrome P450 [11]", "result": "Metabolite_Detected"},
      {"measurement": "fold change (FC)", "setting": "Hepatocyte [12]", "result": 2.07},
      {"measurement": "fold change (FC)", "setting": "Hepatocyte [13]", "result": -2.05},
      {"measurement": "fold change (FC)", "setting": "Hepatocyte [14]", "result": -1.63},
      {"measurement": "fold change (FC)", "setting": "Hepatocyte [15]", "result": 2.06},
      {"measurement": "fold change (FC)", "setting": "Hepatocyte [16]", "result": 1.59}
    ]}
  ]
}
